Results as given in ChEMBL document CHEMBL1629527, “In vitro antifungal activities of bis(alkylpyridinium)alkane compounds against pathogenic yeasts and molds” (Antimicrob Agents Chemother, 2010).

What was measured:
Lichtheimia corymbifera [1] = assay: Antifungal activity against Absidia corymbifera 04-200170 after 24 to 72 hrs by broth microdilution method; type: functional
Summary of the method: (§1)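 Broth microdilution MIC per CLSI M27-A3 (yeasts) or M38-A2 (molds). RPMI 1640 with L-glutamine, without bicarbonate, buffered to pH 7.0 with 0.165 M MOPS. Final test range for the compounds was 0.175–87.5 μM. Incubation at 35°C with visual reading at 24–72 h. MIC was the lowest concentration giving 100% inhibition versus the growth control (azoles 50% or 100%, by organism). Each isolate was run in duplicate in two independent experiments.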

Candida parapsilosis [2] = assay: Antifungal activity against Candida parapsilosis 04-202398 after 48 to 72 hrs; type: functional; settings: Lodderomyces parapsilosis
Summary of the method: (§2)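 CLSI M27-A3 broth microdilution for yeasts in RPMI 1640 with L-glutamine and no bicarbonate, buffered with 0.165 M MOPS to pH 7.0. Compounds were dissolved in water and tested at 0.175–87.5 μM final, 35°C. MIC was read visually at 24–72 h as 100% inhibition versus growth control. For MFC, 30 μl from clear wells went onto SDA at 35°C for 48–72 h, reading the lowest concentration without colonies. Duplicates, two independent runs.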

Candida parapsilosis [3] = assay: Antifungal activity against Candida parapsilosis ATCC 22019 after 24 to 72 hrs by broth microdilution method; type: functional; settings: Lodderomyces parapsilosis; summary of the method: as §1
Nakaseomyces glabratus [4] = assay: Antifungal activity against Candida glabrata 04-202345 after 24 to 72 hrs by broth microdilution method; type: functional; summary of the method: as §1
Cryptococcus neoformans [5] = assay: Antifungal activity against Cryptococcus neoformans 05-202523 after 24 to 72 hrs by broth microdilution method; type: functional; summary of the method: as §1
[6] = tested on: Cunninghamella bertholletiae; assay: Antifungal activity against Cunninghamella bertholletiae 99-12187 after 24 to 72 hrs by broth microdilution method; type: functional; summary of the method: as §1
Exophiala spinifera = assay: Antifungal activity against Exophiala spinifera 03-200803 after 24 to 72 hrs by broth microdilution method; type: functional
Summary of the method: (§3)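 Mold isolates subcultured on potato dextrose agar, then tested by CLSI M38-A2 broth microdilution in RPMI 1640 (L-glutamine, no bicarbonate) buffered to pH 7.0 with 0.165 M MOPS. Compounds were dissolved in water and tested at a final 0.175–87.5 μM. Plates were incubated at 35°C. MIC was read visually as the lowest concentration giving 100% inhibition versus the growth control. Each isolate was run in duplicate in two independent experiments.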

Cryptococcus neoformans [7] = assay: Antifungal activity against Cryptococcus neoformans ATCC 90112 after 24 to 72 hrs by broth microdilution method; type: functional; summary of the method: as §1
Aspergillus fumigatus [8] = assay: Antifungal activity against Aspergillus fumigatus 05-203114 after 48 to 72 hrs; type: functional
Summary of the method: (§4)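 CLSI M38-A2 broth microdilution for molds in RPMI 1640 with L-glutamine and no bicarbonate, buffered with 0.165 M MOPS to pH 7.0. Compounds were dissolved in water and tested at 0.175–87.5 μM final, 35°C, up to 7 days. MIC was read visually as 100% inhibition versus growth control. For MFC, clear wells were plated on SDA and the lowest concentration with no colonies taken. Each isolate was run in duplicate, two independent experiments.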

Scedosporium apiospermum = assay: Antifungal activity against Scedosporium apiospermum 05-203100 after 24 to 72 hrs by broth microdilution method; type: functional; summary of the method: as §3
Rhizopus arrhizus [9] = assay: Antifungal activity against Rhizopus oryzae 05-203111 after 24 to 72 hrs by broth microdilution method; type: functional; summary of the method: as §3
[10] = Antifungal activity against Paecilomyces lilacinus 05-200601 after 24 to 72 hrs by broth microdilution method; type: functional; settings: Purpureocillium lilacinum; summary of the method: as §3
Rhizopus arrhizus [11] = assay: Antifungal activity against Rhizopus oryzae 05-203111 after 48 to 72 hrs; type: functional
Summary of the method: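 After the broth microdilution MIC read, suspension from every well without visible growth was plated onto Sabouraud dextrose agar and incubated at 35°C, up to 7 days for molds. MFC was taken as the lowest drug concentration with no colonies.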

[12] = tested on: Cryptococcus gattii species complex; assay: Antifungal activity against Cryptococcus gattii 05-200122 after 24 to 72 hrs by broth microdilution method; type: functional, Cryptococcus bacillisporus; summary of the method: as §1
Aspergillus flavus [13] = assay: Antifungal activity against Aspergillus flavus 05-203758 after 24 to 72 hrs by broth microdilution method; type: functional; summary of the method: as §1
Aspergillus terreus [14] = assay: Antifungal activity against Aspergillus terreus 05-202844 after 24 to 72 hrs by broth microdilution method; type: functional; summary of the method: as §1
Candida parapsilosis [15] = assay: Antifungal activity against Candida parapsilosis ATCC 22019 after 48 to 72 hrs; type: functional; settings: Lodderomyces parapsilosis
Summary of the method: (§5)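 MFC: after the MIC read, 30-μl aliquots from each well without visible growth were plated onto Sabouraud dextrose agar and incubated at 35°C. Reading was at 48–72 h for yeasts and up to 7 days for molds. MFC was the lowest concentration with no colonies.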

Pichia kudriavzevii [16] = assay: Antifungal activity against Candida krusei ATCC 6258 after 24 to 72 hrs by broth microdilution method; type: functional; summary of the method: as §1
Candida albicans [17] = assay: Antifungal activity against Candida albicans ATCC 10231 after 24 to 72 hrs by broth microdilution method; type: functional; summary of the method: as §1
Candida tropicalis = assay: Antifungal activity against Candida tropicalis 04-202361 after 24 to 72 hrs by broth microdilution method; type: functional; summary of the method: as §1
Pichia kudriavzevii [18] = assay: Antifungal activity against Candida krusei 04-202328 after 24 to 72 hrs by broth microdilution method; type: functional; summary of the method: as §1
Candida albicans [19] = assay: Antifungal activity against Candida albicans ATCC 90028 after 24 to 72 hrs by broth microdilution method; type: functional; summary of the method: as §1
Aspergillus flavus [20] = assay: Antifungal activity against Aspergillus flavus ATCC 204304 after 24 to 72 hrs by broth microdilution method; type: functional; summary of the method: as §1
Lomentospora prolificans [21] = assay: Antifungal activity against Scedosporium prolificans 05-203060 after 24 to 72 hrs by broth microdilution method; type: functional; summary of the method: as §3
Aspergillus fumigatus [22] = assay: Antifungal activity against Aspergillus fumigatus ATCC 204305 after 24 to 72 hrs by broth microdilution method; type: functional; summary of the method: as §1
Fusarium solani = assay: Antifungal activity against Fusarium solani 04-203102 after 24 to 72 hrs by broth microdilution method; type: functional; summary of the method: as §3
Candida parapsilosis [23] = assay: Antifungal activity against Candida parapsilosis 04-202398 after 24 to 72 hrs by broth microdilution method; type: functional; settings: Lodderomyces parapsilosis; summary of the method: as §1
Aspergillus fumigatus [24] = assay: Antifungal activity against Aspergillus fumigatus 05-203114 after 24 to 72 hrs by broth microdilution method; type: functional; summary of the method: as §1
Pichia kudriavzevii [25] = assay: Antifungal activity against Candida krusei 04-202328 after 48 to 72 hrs; type: functional; summary of the method: as §2
[26] = Antifungal activity against Exophiala jeanselmei 03-200268 after 24 to 72 hrs by broth microdilution method; type: functional; summary of the method: as §1
[27] = Antifungal activity against Paecilomyces lilacinus 05-200601 after 48 to 72 hrs; type: functional; settings: Purpureocillium lilacinum; summary of the method: as §4
Aspergillus terreus [28] = assay: Antifungal activity against Aspergillus terreus 05-202844 after 48 to 72 hrs; type: functional; summary of the method: as §5
Pichia kudriavzevii [29] = assay: Antifungal activity against Candida krusei […] after 48 to 72 hrs; type: functional; summary of the method: as §5
[30] = Antifungal activity against Exophiala jeanselmei 03-200268 after 48 to 72 hrs; type: functional; summary of the method: as §4
Aspergillus fumigatus [31] = assay: Antifungal activity against Aspergillus fumigatus ATCC 204305 after 48 to 72 hrs; type: functional; summary of the method: as §4
Pichia kudriavzevii [32] = assay: Antifungal activity against Candida krusei ATCC 9258 after 24 to 72 hrs by broth microdilution method; type: functional; summary of the method: as §1
Aspergillus flavus [33] = assay: Antifungal activity against Aspergillus flavus 05-203758 after 48 to 72 hrs; type: functional; summary of the method: as §4
Aspergillus flavus [34] = assay: Antifungal activity against Aspergillus flavus ATCC 204304 after 48 to 72 hrs; type: functional; summary of the method: as §5
Lichtheimia corymbifera [35] = assay: Antifungal activity against Absidia corymbifera 04-200170 after 48 to 72 hrs; type: functional; summary of the method: as §4
Lomentospora prolificans [36] = assay: Antifungal activity against Scedosporium prolificans 05-203060 after 48 to 72 hrs; type: functional; summary of the method: as §4
Cryptococcus neoformans [37] = assay: Antifungal activity against Cryptococcus neoformans 05-202523 after 48 to 72 hrs; type: functional; summary of the method: as §5
Nakaseomyces glabratus [38] = assay: Antifungal activity against Candida glabrata 04-202345 after 48 to 72 hrs; type: functional; summary of the method: as §5
Candida albicans [39] = assay: Antifungal activity against Candida albicans ATCC 90028 after 48 to 72 hrs; type: functional; summary of the method: as §5

SMILES | MIC (Lichtheimia corymbifera [1]) [µg/mL] | MIC (Candida parapsilosis [3]) [µg/mL] | MIC (Nakaseomyces glabratus [4]) [µg/mL] | MIC (Cryptococcus neoformans [5]) [µg/mL] | MIC [6] [µg/mL] | MIC (Exophiala spinifera) [µg/mL] | MIC (Cryptococcus neoformans [7]) [µg/mL] | MIC (Scedosporium apiospermum) [µg/mL] | MIC (Rhizopus arrhizus [9]) [µg/mL] | MIC [10] [µg/mL] | MIC [12] [µg/mL] | MIC (Aspergillus flavus [13]) [µg/mL] | MIC (Aspergillus terreus [14]) [µg/mL] | MIC (Pichia kudriavzevii [16]) [µg/mL] | MIC (Candida albicans [17]) [µg/mL] | MIC (Candida tropicalis) [µg/mL] | MIC (Pichia kudriavzevii [18]) [µg/mL] | MIC (Candida albicans [19]) [µg/mL] | MIC (Aspergillus flavus [20]) [µg/mL] | MIC (Lomentospora prolificans [21]) [µg/mL] | also measured
[Cl-].[Cl-].c1ccc(CCCc2cc[n+](CCCCCCCCCCCC[n+]3ccc(CCCc4ccccc4)cc3)cc2)cc1 | > 55.8 | 0.87 | 0.87 | 27.9 | 27.9 | 1.74 | 1.74 | > 55.8 | 0.87 | > 55.8 | 1.74 | > 55.8 | 1.74 | 13.9 | 1.74 | 0.87 | 13.9 | 1.74 | 55.8 | > 55.8 | MFC (Candida parapsilosis [2]): > 55.8 µg/mL; MFC (Aspergillus fumigatus [8]): 55.8 µg/mL; MFC (Rhizopus arrhizus [11]): 1.74 µg/mL; MFC (Candida parapsilosis [15]): 1.74 µg/mL; MIC (Aspergillus fumigatus [22]): 27.9 µg/mL; MIC (Fusarium solani): 27.9 µg/mL; MIC (Candida parapsilosis [23]): 55.8 µg/mL; MIC (Aspergillus fumigatus [24]): 13.9 µg/mL; MFC (Pichia kudriavzevii [25]): 27.9 µg/mL; MIC [26]: 1.74 µg/mL
CCCCCc1cc[n+](CCCCCCCCCCCC[n+]2ccc(CCCCC)c(CCCCC)c2)cc1CCCCC.[Cl-].[Cl-] | 14.9 | 1.86 | 0.93 | 7.5 | 7.5 | 1.86 | 1.86 | 3.7 | 1.86 | 14.9 | 1.86 | 14.9 | 0.93 | 1.86 | 1.86 | 1.86 | 1.86 | 1.86 | 7.5 | 1.86 | MFC (Candida parapsilosis [2]): 14.9 µg/mL; MFC [27]: 29.8 µg/mL; MFC (Aspergillus terreus [28]): 1.86 µg/mL; MFC (Aspergillus fumigatus [8]): 14.9 µg/mL; MFC (Pichia kudriavzevii [29]): 3.7 µg/mL; MFC [30]: 3.7 µg/mL; MFC (Aspergillus fumigatus [31]): 14.9 µg/mL; MIC (Pichia kudriavzevii [32]): 1.86 µg/mL; MFC (Aspergillus flavus [33]): 29.8 µg/mL; MIC (Aspergillus fumigatus [22]): 7.5 µg/mL; MIC (Fusarium solani): 14.9 µg/mL; MIC (Candida parapsilosis [23]): 7.5 µg/mL; MIC (Aspergillus fumigatus [24]): 7.5 µg/mL; MFC (Aspergillus flavus [34]): 14.9 µg/mL; MFC (Lichtheimia corymbifera [35]): 27.8 µg/mL; MFC (Lomentospora prolificans [36]): 3.7 µg/mL; MIC [26]: 1.86 µg/mL
CC(C)CCc1cc[n+](CCCCCCCCCCCC[n+]2ccc(CCC(C)C)cc2)cc1.[Cl-].[Cl-] | > 47.3 | 1.48 | 1.48 | 11.8 | > 47.3 | 1.48 | 2.96 | 11.8 | 5.9 | > 47.3 | 1.48 | > 47.3 | 2.96 | 23.7 | 2.96 | 2.96 | 23.7 | 2.96 | > 47.3 | 2.96 | MFC (Aspergillus terreus [28]): 5.9 µg/mL; MFC (Pichia kudriavzevii [29]): 23.7 µg/mL; MFC (Rhizopus arrhizus [11]): 23.7 µg/mL; MFC (Cryptococcus neoformans [37]): 47.3 µg/mL; MFC (Nakaseomyces glabratus [38]): 5.9 µg/mL; MFC (Candida parapsilosis [15]): 2.96 µg/mL; MIC (Pichia kudriavzevii [32]): 11.8 µg/mL; MIC (Aspergillus fumigatus [22]): > 47.3 µg/mL; MIC (Fusarium solani): 47.3 µg/mL; MIC (Candida parapsilosis [23]): > 47.3 µg/mL; MFC (Candida albicans [39]): 5.9 µg/mL; MIC (Aspergillus fumigatus [24]): > 47.3 µg/mL; MFC (Pichia kudriavzevii [25]): 47.3 µg/mL; MIC [26]: 2.96 µg/mL
